Laboratory results published in the EternaBench riboswitch data.

System: MS2 coat protein
Assay: apparent Kd, MS2 coat protein; higher = weaker binding; RNA-MaP array; FMN 200 µM where present
Outline: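 Designs were transcribed by stalled E. coli RNA polymerase on Illumina sequencing-chip clusters. They were titrated with SNAP-549-labelled MS2 coat protein from 0.7 or 1.5 nM, doubling to 3 µM, in 100 mM Tris-HCl pH 7.5, 80 mM KCl, 4 mM MgCl2, BSA, DTT, yeast tRNA and Tween-20, without and then with constant ligand. The apparent Kd is the median of filtered per-cluster fits after normalisation of green signal to red-channel RNA signal and control-cluster median Fmax.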

[1] = designed as: OFF switch for flavin mononucleotide, no ligand
[2] = ligand present: flavin mononucleotide, designed as: OFF switch for flavin mononucleotide
[3] = designed as: ON switch for flavin mononucleotide, no ligand
[4] = ligand present: flavin mononucleotide, designed as: ON switch for flavin mononucleotide

Row | Sequence | apparent Kd [1] [nM] | apparent Kd [2] [nM] | apparent Kd [3] [nM] | apparent Kd [4] [nM]
1 | AAAGUAAACGAAGGAUAUGGUUACAUGAGGAUCACCCAUGUAAUGGUUGUGAUAUUGAUUAAGUUCCAGAAGGUCGUAUACAUA | 199 | 371 | – | –
2 | UCAUUGAUUGUGAGGAUAUCGAUGUGAUGGAUUGUCGAGAAGGCACAUGAGGAUCACCCAUGUGGGUGUGGGCU | 864 | 454 | – | –
3 | CAAUUUAUAACAGGAUAUGUAAUUCAAUAGAAAAUAGAAGGGUUUUAUACAUGAGGAUCACCCAUGUCAUGUAUCAUAAUUACC | 143 | 122 | – | –
4 | GUGUACAGAGGAUAUACACGAAUCUAGCGAAGCUAGGUUUGACAUGAGGAUCACCCAUGUAGAAGGCUGUACAC | 16.1 | 24.2 | – | –
5 | CGUGCGUAUGUGAGGAUAUGCUGGUCCUUGGAUCAGCAGAAGGCACAUGAGGAUCACCCAUGUGGUGUCGUACU | 297 | 19.2 | – | –
6 | AUGACAUGCAGAGCGCAACGGCGUACAUGAGGAUCACCCAUGUAGGAUAUACUACACAAAGUGUAGUAGAAGGACAUGCGACUG | 18.6 | 21.3 | – | –
7 | UGUGAGUUGAUGUUAGAUAGGAGUACAUGAGGAUCACCCAUGUAGGAUAUUCAAAGACGCAGAUAGAAGAAGGACAUAGGUUUC | 16.1 | 14.8 | – | –
8 | CUUUAGUGAGGAUAUCAGUGGUAAUACAAUAGUAUUACUACUGAGAAGGCACAUGAGGAUCACCCAUGUUCCUC | 26.6 | 155 | – | –
9 | CUGUUAUUGAUCCAUUUUUUCAACAUGAGGAUCACCCAUGUGCAGGAUAUCGUGAUUAUUAUCAACGAGAAGGGCAGAUUCACG | 74 | 178 | – | –
10 | GGUGGACAUGAGGAUCACCCAUGUGAGGAUAUCGGCUAUCUUCUCGCUGUCGGUUGCUCGAGAAGGCACAUUGU | 70.6 | 86.7 | – | –
11 | GUGUACGGAGGAUAUAUGUGGGCAGGCUGACCUGCAGCUUCACAUGAGGAUCACCCAUGUAGAAGGCUGUACAC | 22.7 | 114 | – | –
12 | CAGUGCAUUGAGAAGGGACACCGGGAUCCCAACUUCUCUCAUAACGGACAUGAGGAUCACCCAUGUCAGGAUAUCAACGUUUAG | 23.1 | 16.7 | – | –
13 | CUUUGCGUUAGAGGAUAUAUUGUGUGUUACACAAUAGAAGGCUAAACAAACAUGAGGAUCACCCAUGUUGUCCAUGUCGUCGGC | – | – | 16.8 | 21
14 | UUGAUACAUACCUCCAUAAACAUGAGGAUCACCCAUGUAAGUGAGGAUAUAGAUUGUUUAGUAUACUAGAAGGCACUUAGAUAU | 13.1 | 11.9 | – | –
15 | GGUCGUCACAUUAACAUGAGGAUCACCCAUGUCUCUUGACAUGAGGAUAUGGAUCCUAAUUGGAUCCAGAAGGCAUGGACGACC | – | – | 1030 | 96.5
16 | UUGUUACAUGAGGAUCACCCAUGUGAGGAUAUGGUUCGGUACUGUCAUGUCGCGUACUCCAGAAGGCACAUGUU | 97.1 | 303 | – | –
17 | CGCUGGAACACAGGAUAUCGCACAUGCCUGAUCCAGUUAAUAUCACAUGAGGAUCACCCAUGUGGUGAGAAGGGUGUCAAGUUU | 27.1 | 47.2 | – | –
18 | GCUGCGCGAGGAUAUGCGGUUUGUGCUUUGGCCCAUGGCGUACAUGAGGAUCACCCAUGUAGAAGGCGUGUGGG | 13.5 | 13.8 | – | –
19 | UGGACCGAGCUGUCGGUUGGCUCUUAGGAUAUGACAUGAGGAUCACCCAUGUGGGAUCUAAAUUGUCAGAAGGAGGGUUCUGGG | 48.3 | 40.3 | – | –
20 | UGCCAUUACAUGAGGAUCACCCAUGUUCGCUAUGCGGGCUCGCAGGAUAUCCUCGCAGAUAAAGAGGAGAAGGGUGAUCCCGAC | – | – | 48 | 28.9
21 | CCCAUCGCAUGAGGAUAUGGUCAGGUUUCCUGACCAGAAGGCAUGUCAUAAGACAUGAGGAUCACCCAUGUAGUUAAGAUGGGA | – | – | 672 | 47.5
22 | UUCAUCAGUGAAGGAUAUCUAUGUCCAACAUGAGGAUCACCCAUGUUGAGGAUUACCUAUGUGUAGGAGAAGGUCAAUAUAACU | – | – | 6.79 | 6.1
23 | CGAUAGGACAGAGGAUAUACACAUGAGGAUCACCCAUGUGAUUACAACGCUUAAGCUCCAAACAUGUAGAAGGCUGUCCUAUCG | 21.7 | 27.9 | – | –
24 | GCAGCUAUUAUUAUACAUGAGGAUCACCCAUGUUACAUGUGUAAGGAUAUUGAUGUUUAUAUAAUCAAGAAGGUACGAAGCUGC | – | – | 11.6 | 7.15

Row | Sequence | apparent Kd [1] [nM] | apparent Kd [2] [nM] | apparent Kd [3] [nM] | apparent Kd [4] [nM]
25 | GCCAUCGCAUGAGGAUAUGGCACCGUUUCGGUGCCAGAAGGCAUGUCAAAUGACAUGAGGAUCACCCAUGUAGUUAAGGUGGCA | – | – | 225 | 14.9
26 | CGCAGUACUUAGGUACUACACAUGAGGAUCACCCAUGUAUCACAGGAUAUGCAUGAUAUAUUCAGGCAGAAGGGUGAUCUUACC | – | – | 54.5 | 130
27 | GGUGCGUUUGUGAGGAUAUGCUGGUCCUUGGAUCCGCAGAAGGCACAUGAGGAUCACCCAUGUGGUGUCGUACC | 289 | 40.3 | – | –
28 | UUUUACGGAGGAUAUACAUUUUUUUUAUUAUCCUCAUUAUUACAUGAGGAUCACCCAUGUAGAAGGCCGAUUUU | 42.6 | 173 | – | –
29 | ACAGUGCGAGGAUAUACAUGAGGAUCACCCAUGUGAGAGAAAUAAGUGAGGAAGAAAAGUAGAAGGCGCGUUGA | 75.5 | 91.7 | – | –
30 | UUGUUAUAUGUAGGAUAUGCAUAUUAUUAUUAUGCAGAAGGACAUGAGGAUCACCCAUGUAUAUUAUUGUUAUAUGUUAUAUAU | 23 | 25.4 | – | –
31 | CAUGUCCUCACAGGAUAUGCUGGACUUUGUCCAGCAGAAGGGUGAACAUGAGGAUCACCCAUGUAAUGGACAUGUAUAUUUAAU | – | – | 801 | 50.9
32 | GCCGUAAGUGUGAGGAUAUACCUAUGGAUACAUAGGUAGAAGGCACAUGAGGAUCACCCAUGUCCUUAAUCGGC | 247 | 267 | – | –
33 | UAGAAACAUGAGGAUCACCCAUGUGGGUUAAACACAGGAUAUCACGCCAAAAGAAAAGCGUGAGAAGGGUGACCGA | – | – | 86.4 | 717
34 | UUAAUUAUACAAGGAUAUCUAUUGUAGUUUCGACUUACAUGAGGAUCACCCAUGUUAAUAUGUUUAGAGAAGGUGUAUUUUCUG | – | – | 51 | 49.5
35 | GUGAAGUGAGGAUAUACGAGAGAGGCUGAACCGGACGAGAAGUAGAAGGCACAUGAGGAUCACCCAUGUACGGG | – | 236 | – | –
36 | UUGGACGUCGUAGGAUAUGUAGGAUAUUCCUACAUGAGGAUCACCCAUGUUGACAUGGAAGAAGGACAGAAUGACGAUGUCCAU | – | – | 374 | 5.51
37 | GCUGCAUAGGCAGGAUAUGCAAACAUGAGAUGAAAAUACAUCUCAUGUACAUGAGGAUCACCCAUGUAGAAGGGCCUGUGCAGU | 14.9 | 15.5 | – | –
38 | GGUGCGUUUGUGAGGAUAUGCUGGUCCUUGGUUCAGCAGAAGGCACAUGAGGAUCACCCAUGUGGUGUCGUACC | 240 | 28 | – | –
39 | GAGGACUGAUAAUAAUGUAGAAAUACAUGAGGAUCACCCAUGUAGGAUAUCGUCAGGAAUACUGACGAGAAGGACAUACAGUCC | 16 | 23.2 | – | –
40 | GCCAACUUAUGAGGAUAUGGCACCUUAUUGGUGCCAGAAGGCAUGUCUCUUGACAUGAGGAUCACCCAUGUAUUAUAGUUGGCA | – | – | 421 | 158
41 | UUUUACAUAGGAUAUAGUUUGUUGUACAUGAGGAUCACCCAUGUUUUUGGUUGUGCUUUUCUAGAAGGAUGUUUCU | 47.7 | 41.7 | – | –
42 | GUAUCAUAUGAGAAGGCGAUCAUGAAACAUGAUCGAGGAUAUCAUGAAAACAUGAGGAUCACCCAUGUAUGGGUAUUAAGGUAC | – | – | 65.6 | 41.7
43 | ACAUGUAAUACAGGAUAUGUUAUACAUUAAUCAAUCAGUUAUUAUGAUUAUACAGAAGGGUAUACAUGAGGAUCACCCAUGUUA | 19.7 | 26.2 | – | –
44 | GGGUACAUCGGAGGAUAUCAUGUAAAUACAUGAGGAUCACCCAUGUCGAUGGAUACAUCGGAGAUUGAGAAGGCCGAUGUACCG | – | – | 13 | 5.34
45 | GCCAUCGUAUGAGGAUAUGGCACCGAAACGGUGCCAGAAGGCAUGUCAAUAGACAUGAGGAUCACCCAUGUCUUAUCGAUGGCA | – | – | 19.9 | 18.9
46 | GGAUCGAGUGUGAGGAUAUGCUGGUCCUUGGAUCAGCAGAAGGCACAUGAGGAUCACCCAUGUGAUAUCGAUCC | 56.1 | 541 | – | –
47 | GGCGAGUGAGGAUAUCUGAUGUCUAACUUCGGUUAGACAUCAGAGAAGGCACAUGAGGAUCACCCAUGUCCGCC | 19.3 | 17.1 | – | –
48 | GGACGUCACAUGAACAUGAGGAUCACCCAUGUAAAUUCUCAUGAGGAUAUGGAACCUAAUUGGUUCCAGAAGGCGUGGACGUCC | – | – | 849 | 489
